Columns and labels:
TLX-5 [1] = assay: In vivo antitumor activity against the TLX5 lymphoma cell line in mouse species CBA/CA after intraperitoneal administration (inoculum cells-2x10E5,sc) at the dose of 20 mg/kg; format: functional
How it was run: (§1)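 CBA/CA mice were inoculated with 2 × 10^5 TLX5 lymphoma cells. Drug given intraperitoneally in 10% Me2SO in arachis oil, 5 mice per dose, and the experiment lasted 60 days. Survivors at 60 days were recorded. T/C % = mean death day of treated animals / mean death day of control animals.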

TLX-5 [2] = assay: In vivo antitumor activity against the TLX5 lymphoma cell line in mouse species CBA/CA after intraperitoneal administration (inoculum cells-2x10E5,sc) at the dose of 40 mg/kg; format: functional; how it was run: as §1
TLX-5 [3] = assay: In vivo antitumor activity against the TLX5 lymphoma cell line in mouse species CBA/CA after intraperitoneal administration (inoculum cells-2x10E5,sc) at the dose of 80 mg/kg; format: functional; how it was run: as §1
TLX-5 [4] = assay: (§2) In vivo antitumor activity against the TLX5 lymphoma cell line in mouse species CBA/CA after intraperitoneal administration (inoculum cells-2x10E5,sc) at the dose of 160 mg/kg; format: functional
How it was run: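 CBA/CA mice were implanted sc with 2 × 10^5 TLX5 lymphoma cells. Compound was given ip on day 3 in 10% Me2SO in arachis oil, over 60 days, in groups of 5. T/C% = mean death day of treated/mean death day of controls. Survivors to day 60 were counted.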

TLX-5 [5] = assay: In vivo antitumor activity against the TLX5 lymphoma cell line in mouse species CBA/CA after intraperitoneal administration (inoculum cells-2x10E5,sc) at the dose of 20 mg/kg on 5th day; format: functional
TLX-5 [6] = assay: In vivo antitumor activity against the TLX5 lymphoma cell line in mouse species CBA/CA after intraperitoneal administration (inoculum cells-2x10E5,sc) at the dose of 320 mg/kg on 5th day; format: functional
TLX-5 [7] = assay: In vivo antitumor activity against the TLX5 lymphoma cell line in mouse species CBA/CA after intraperitoneal administration (inoculum cells-2x10E5,sc) at the dose of 40 mg/kg on 5th day; format: functional
TLX-5 [8] = assay: In vivo antitumor activity against the TLX5 lymphoma cell line in mouse species CBA/CA after intraperitoneal administration (inoculum cells-2x10E5,sc) at the dose of 80 mg/kg on 5th day; format: functional
L1210 [9] = assay: In vivo antitumor activity against the L1210 leukemia cell line in mouse species B6D2F1 after peroral administration (inoculum cells-10E5,ip) at the dose of 80 mg/kg on 10th day; format: functional; conditions: route oral
How it was run: (§3)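 B6D2F1 mice were inoculated with 10^5 L1210 leukemia cells, ip or iv as the line states. Compound was given orally as a suspension in 1% (carboxymethyl)cellulose in water, dosed on day 1 or 3, over 28–39 days. T/C% = mean death day of treated/mean death day of controls. Survivors to the end were counted in groups of 7–8.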

TLX-5 [10] = assay: In vivo antitumor activity against the TLX5 lymphoma cell line in mouse species CBA/CA after intraperitoneal administration (inoculum cells-2x10E5,sc) at the dose of 10 mg/kg on 5th day; format: functional
TLX-5 [11] = assay: In vivo antitumor activity against the TLX5 lymphoma cell line in mouse species CBA/CA after intraperitoneal administration (inoculum cells-2x10E5,sc) at the dose of 5 mg/kg on 5th day; format: functional
TLX-5 [12] = assay: as §2; format: functional; how it was run: as §1; remark: listed apart in the source
TLX-5 [13] = assay: In vivo antitumor activity against the TLX5 lymphoma cell line in mouse species CBA/CA after intraperitoneal administration (inoculum cells-2x10E5,sc) at the dose of 320 mg/kg; format: functional; how it was run: as §1
TLX-5 [14] = assay: In vivo antitumor activity against the TLX5 lymphoma cell line in mouse species CBA/CA after intraperitoneal administration (inoculum cells-2x10E5,sc) at the dose of 160 mg/kg on 5th day; format: functional
TLX-5 [15] = assay: In vivo antitumor activity against the TLX5 lymphoma cell line in mouse species CBA/CA after intraperitoneal administration (inoculum cells-2x10E5,sc) at the dose of 320 mg/kg on 3rd day
L1210 [16] = assay: In vivo antitumor activity against the L1210 leukemia cell line in mouse species B6D2F1 after peroral administration (inoculum cells-10E5,iv) at the dose of 40 mg/kg; format: functional; conditions: route oral
L1210 [17] = assay: In vivo antitumor activity against the L1210 leukemia cell line in mouse species B6D2F1 after peroral administration (inoculum cells-10E5,iv) at the dose of 10 mg/kg; format: functional; conditions: route oral
L1210 [18] = assay: In vivo antitumor activity against the L1210 leukemia cell line in mouse species B6D2F1 after peroral administration (inoculum cells-10E5,iv) at the dose of 20 mg/kg; format: functional; conditions: route oral
L1210 [19] = assay: In vivo antitumor activity against the L1210 leukemia cell line in mouse species B6D2F1 after peroral administration (inoculum cells-10E5,iv) at the dose of 10 mg/kg on 7th day; format: functional; conditions: route oral
L1210 [20] = assay: In vivo antitumor activity against the L1210 leukemia cell line in mouse species B6D2F1 after peroral administration (inoculum cells-10E5,iv) at the dose of 40 mg/kg on 7th day; format: functional; conditions: route oral; how it was run: as §3
TLX-5 [21] = assay: In vivo antitumor activity against the TLX5 lymphoma cell line in mouse species CBA/CA after intraperitoneal administration (inoculum cells-2x10E5,sc) at the dose of 10 mg/kg; format: functional
L1210 [22] = assay: In vivo antitumor activity against the L1210 leukemia cell line in mouse species B6D2F1 after peroral administration (inoculum cells-10E5,iv) at the dose of 20 mg/kg on 7th day; format: functional; conditions: route oral; how it was run: as §3
L1210 [23] = assay: In vivo antitumor activity against the L1210 leukemia cell line in mouse species B6D2F1 after peroral administration (inoculum cells-10E5,iv) at the dose of 200 mg/kg; format: functional; conditions: route oral
L1210 [24] = assay: In vivo antitumor activity against the L1210 leukemia cell line in mouse species B6D2F1 after peroral administration (inoculum cells-10E5,iv) at the dose of 100 mg/kg; format: functional; conditions: route oral
L1210 [25] = assay: In vivo antitumor activity against the L1210 leukemia cell line in mouse species B6D2F1 after peroral administration (inoculum cells-10E5,iv) at the dose of 50 mg/kg; format: functional; conditions: route oral
L1210 [26] = assay: In vivo antitumor activity against the L1210 leukemia cell line in mouse species B6D2F1 after peroral administration (inoculum cells-10E5,iv) at the dose of 100 mg/kg on 7th day; format: functional; conditions: route oral; how it was run: as §3
L1210 [27] = assay: In vivo antitumor activity against the L1210 leukemia cell line in mouse species B6D2F1 after peroral administration (inoculum cells-10E5,iv) at the dose of 200 mg/kg on 10th day; format: functional; conditions: route oral; how it was run: as §3
L1210 [28] = assay: In vivo antitumor activity against the L1210 leukemia cell line in mouse species B6D2F1 after peroral administration (inoculum cells-10E5,iv) at the dose of 50 mg/kg on 7th day; format: functional; conditions: route oral; how it was run: as §3
L1210 [29] = assay: In vivo antitumor activity against the L1210 leukemia cell line in mouse species B6D2F1 after peroral administration (inoculum cells-10E5,ip) at the dose of 10 mg/kg on 10th day; format: functional; conditions: route oral; how it was run: as §3

Q: With `O=C(NC1CCCCC1)c1ncn2c(=O)n(CCCl)nnc12` as the compound, how does the T/C (TLX-5 [1]) read?
A: 109%

Q: And the T/C (TLX-5 [2])?
A: 125%

Q: And the T/C (TLX-5 [3])?
A: >277%

Q: And the Survivors (TLX-5 [4])?
A: 0

Q: What about the Survivors (TLX-5 [5]) of the same compound?
A: 0

Q: What about the Survivors (TLX-5 [6]) of the same compound?
A: 0

Q: What about the Survivors (TLX-5 [7]) of the same compound?
A: 0

Q: And the Survivors (TLX-5 [8])?
A: 1

Q: Which results are given for `CNC(=O)c1ncn2c(=O)n(CCCl)nnc12`?
A: Survivors (L1210 [9]): 0; T/C (TLX-5 [1]): >154%; Survivors (TLX-5 [10]): 0; Survivors (TLX-5 [11]): 0; Survivors (TLX-5 [8]): 0

Q: What does the source list for `CCSC(=O)c1ncn2c(=O)n(CCCl)nnc12`?
A: T/C (TLX-5 [12]): 119%; T/C (TLX-5 [1]): 106%; T/C (TLX-5 [13]): 125%; T/C (TLX-5 [2]): 104%; T/C (TLX-5 [3]): 108%; Survivors (TLX-5 [14]): 0; Survivors (TLX-5 [5]): 0; Survivors (TLX-5 [7]): 0; Survivors (TLX-5 [8]): 0; Survivors (TLX-5 [15]): 0

Q: For `O=C(NCCCl)c1ncn2c(=O)n(CCCl)nnc12`, which T/C (L1210 [16]) is on record?
A: 227%

Q: What about the T/C (L1210 [17]) of the same compound?
A: 121%

Q: What about the T/C (L1210 [18]) of the same compound?
A: 183%

Q: What about the Survivors (L1210 [19]) of the same compound?
A: 0

Q: And the Survivors (L1210 [20])?
A: 0

Q: And the T/C (TLX-5 [21])?
A: 103%

Q: And the T/C (TLX-5 [1])?
A: 142%

Q: What about the T/C (TLX-5 [2]) of the same compound?
A: >361%

Q: And the Survivors (TLX-5 [10])?
A: 0

Q: What about the Survivors (TLX-5 [5]) of the same compound?
A: 0

Q: What about the Survivors (TLX-5 [7]) of the same compound?
A: 3

Q: What about the Survivors (TLX-5 [8]) of the same compound?
A: 0

Q: And the Survivors (L1210 [22])?
A: 0

Q: What does the source list for `CC(C)(C)NC(=O)c1ncn2c(=O)n(CCCl)nnc12`?
A: T/C (L1210 [23]): 307%; T/C (L1210 [24]): 149%; T/C (L1210 [25]): 132%; Survivors (L1210 [26]): 0; Survivors (L1210 [27]): 0; Survivors (L1210 [28]): 0

Q: For `CN(C)C(=O)c1ncn2c(=O)n(CCCl)nnc12`, which Survivors (L1210 [29]) is on record?
A: 0

Q: And the Survivors (L1210 [9])?
A: 0

Q: And the Survivors (TLX-5 [14])?
A: 0

Q: What about the Survivors (TLX-5 [5]) of the same compound?
A: 0

Q: With `O=C(N[N+](=O)[O-])c1ncn2c(=O)n(CCCl)nnc12` as the compound, how does the T/C (TLX-5 [12]) read?
A: >354%

Q: What about the T/C (TLX-5 [1]) of the same compound?
A: 109%

Q: What about the T/C (TLX-5 [2]) of the same compound?
A: 101%

Q: And the T/C (TLX-5 [3])?
A: 118%

Q: What about the Survivors (TLX-5 [14]) of the same compound?
A: 2

Q: What about the Survivors (TLX-5 [5]) of the same compound?
A: 0

Q: What about the Survivors (TLX-5 [6]) of the same compound?
A: 0

Q: What about the Survivors (TLX-5 [7]) of the same compound?
A: 0

Q: And the Survivors (TLX-5 [8])?
A: 0
